This note sets out measurements from ChEMBL document CHEMBL1140695, “Endomorphin-2 with a beta-turn backbone constraint retains the potent micro-opioid receptor agonist properties” (J Med Chem, 2008).

Data set [1] deals with Mu-type opioid receptor (Rattus norvegicus) (UniProt P33535). The data set is described as follows: Agonist activity at mu opioid receptor in rat brain assessed as maximal stimulation of [35S]GTP-gamma-S binding relative to basal level. It counts as functional, tissue-based. The procedure, abridged:
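[35S]GTPγS binding in rat brain membrane fractions, reversal tested with naloxone 1 µM.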

Data set [2] is described as follows: Stability in rat brain assessed as half life. It counts as ADME, tissue-based. The procedure, abridged: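 Peptides incubated in rat brain homogenate lacking cerebellum. Digestion mixtures analysed by RP-HPLC; velocity constants and half-lives calculated assuming pseudo-first-order kinetics.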
Data set [3] has as its target Mu-type opioid receptor (Rattus norvegicus, UniProt P33535). The data set is described as follows: Displacement of [3H]DAMGO from mu opioid receptor in Wistar rat brain after 45 mins. The essentials:
(§1)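 Radioligand binding on a crude membrane fraction of Wistar rat forebrain.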
For orientation: Displacement assays read how much labelled ligand stays bound in the presence of the test substance.

For data set [4], the target named is Delta-type opioid receptor (Rattus norvegicus, UniProt P33533). The data set is described as follows: Displacement of [3H]deltorphin 2 from delta opioid receptor in Wistar rat brain after 45 mins. The essentials: as §1
Sequence of Delta-type opioid receptor (P33533 whole entry): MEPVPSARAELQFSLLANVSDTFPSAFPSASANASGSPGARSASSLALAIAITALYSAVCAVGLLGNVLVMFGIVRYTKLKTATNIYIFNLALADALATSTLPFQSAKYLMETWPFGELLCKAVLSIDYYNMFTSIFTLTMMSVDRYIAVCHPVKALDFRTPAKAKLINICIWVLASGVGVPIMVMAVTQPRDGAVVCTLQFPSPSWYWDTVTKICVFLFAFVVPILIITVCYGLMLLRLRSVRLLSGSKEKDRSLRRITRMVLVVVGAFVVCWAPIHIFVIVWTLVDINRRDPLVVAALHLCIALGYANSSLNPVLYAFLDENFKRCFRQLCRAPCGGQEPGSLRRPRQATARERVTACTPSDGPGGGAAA
For data set [5], the target named is Mu-type opioid receptor (Mus musculus, UniProt P42866). The data set is described as follows: Agonist activity at mu opioid receptor in NMRI mouse vas deferens assessed as inhibition of electrically-stimulated muscle contraction. It counts as functional, tissue-based. The essentials:
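Mouse vas deferens preparation; agonist potency. Values are means ± S.E.M of 3–7 independent duplicate experiments.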

In data set [6] the target is Mu-type opioid receptor (Homo sapiens) (UniProt P35372). The settings on record: CHO.
Sequence of Mu-type opioid receptor (Homo sapiens) (P35372 whole entry): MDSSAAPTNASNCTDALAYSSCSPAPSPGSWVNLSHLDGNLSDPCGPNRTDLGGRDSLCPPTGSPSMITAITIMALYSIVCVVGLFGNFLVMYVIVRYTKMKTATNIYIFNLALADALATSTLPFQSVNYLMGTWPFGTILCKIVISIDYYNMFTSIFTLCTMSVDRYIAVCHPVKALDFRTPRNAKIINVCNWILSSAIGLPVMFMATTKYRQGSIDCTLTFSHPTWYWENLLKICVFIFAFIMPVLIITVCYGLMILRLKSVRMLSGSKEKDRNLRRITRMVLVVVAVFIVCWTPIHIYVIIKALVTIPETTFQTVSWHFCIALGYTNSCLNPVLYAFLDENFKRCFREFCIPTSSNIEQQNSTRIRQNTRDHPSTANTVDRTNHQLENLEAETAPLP
Data set [7] deals with Mu-type opioid receptor (Rattus norvegicus) (UniProt P33535). As to conditions: Brain.
Sequence of Mu-type opioid receptor (Rattus norvegicus) (P33535 whole entry): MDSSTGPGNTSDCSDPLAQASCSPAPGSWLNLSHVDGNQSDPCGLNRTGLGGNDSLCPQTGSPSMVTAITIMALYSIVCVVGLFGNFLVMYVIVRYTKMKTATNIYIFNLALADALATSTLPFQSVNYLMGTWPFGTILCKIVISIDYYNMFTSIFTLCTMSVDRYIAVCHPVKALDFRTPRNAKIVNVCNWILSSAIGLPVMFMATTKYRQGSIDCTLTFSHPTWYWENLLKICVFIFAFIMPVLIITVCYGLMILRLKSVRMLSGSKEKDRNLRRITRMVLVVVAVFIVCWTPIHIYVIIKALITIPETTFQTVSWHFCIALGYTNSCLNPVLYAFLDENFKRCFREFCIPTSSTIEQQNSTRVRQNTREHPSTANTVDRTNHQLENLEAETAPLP

Sequence of Mu-type opioid receptor (Rattus norvegicus, UniProt P33535) (P33535 whole entry): as above
Sequence of Mu-type opioid receptor (Mus musculus, UniProt P42866) (P42866 whole entry): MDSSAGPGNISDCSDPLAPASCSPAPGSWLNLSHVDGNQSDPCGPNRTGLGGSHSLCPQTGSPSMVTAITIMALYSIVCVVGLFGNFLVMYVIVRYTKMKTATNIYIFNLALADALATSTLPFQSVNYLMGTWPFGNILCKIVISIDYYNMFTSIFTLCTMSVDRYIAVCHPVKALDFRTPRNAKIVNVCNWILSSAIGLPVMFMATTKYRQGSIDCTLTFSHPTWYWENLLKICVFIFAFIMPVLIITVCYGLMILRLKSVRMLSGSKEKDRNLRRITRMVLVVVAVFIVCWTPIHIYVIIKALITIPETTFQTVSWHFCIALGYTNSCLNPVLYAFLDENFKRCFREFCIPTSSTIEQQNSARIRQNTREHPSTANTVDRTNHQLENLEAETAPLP

In the case of `CN1CC[C@]23c4c5ccc(O)c4O[C@H]2[C@@H](O)C=C[C@H]3[C@H]1C5`, in data set [1], the Emax (in general, the size of the effect at its maximum, as opposed to the concentration needed) turned out to be 134%.

With `NC(=O)[C@H](Cc1ccccc1)NC(=O)CN1Cc2ccccc2C[C@@]2(CCCN2C(=O)[C@@H](N)Cc2ccc(O)cc2)C1=O`, the half-life (in general, the time in which the quantity being followed falls by half) in data set [2] was more than 24 h. Moreover, the figures for the Ki (on Mu-type opioid receptor [3]; in data set [4]) were 8.73 nM and 2.31 nM, respectively.

Consider `NC(=O)[C@H](Cc1ccccc1)NC(=O)CN1Cc2ccccc2C[C@H](NC(=O)[C@@H](N)Cc2ccc(O)cc2)C1=O`, for which, in data set [2], the half-life came to 0.0117 h. Also, the Ki (commonly a dissociation constant, usually derived from enzyme kinetics or from competition with a known ligand) at Mu-type opioid receptor [3] worked out at 0.373 nM; in data set [4], 0.778 nM.

`C[C@@H](NC(=O)[C@@H](N)Cc1ccc(O)cc1)C(=O)NCC(=O)N(C)[C@@H](Cc1ccccc1)C(=O)NCCO`: in data set [1], the Emax came to 169%.

In the case of `NC(=O)[C@H](Cc1ccccc1)NC(=O)CN1Cc2ccccc2C[C@@H](NC(=O)[C@@H](N)Cc2ccc(O)cc2)C1=O`, the half-life in data set [2] was 3.3 h. The Ki at Mu-type opioid receptor [3] is 2.25 nM; in data set [4], 2.96 nM.

Turning to `NC(=O)[C@H](Cc1ccccc1)NC(=O)[C@H](Cc1ccccc1)NC(=O)[C@@H]1CCCN1C(=O)[C@@H](N)Cc1ccc(O)cc1` [ENDOMORPHIN 2], the half-life in data set [2] worked out at 0.0633 h.

Turning to `NC(=O)[C@H](Cc1ccccc1)NC(=O)CN1Cc2ccccc2C[C@]2(CCCN2C(=O)[C@@H](N)Cc2ccc(O)cc2)C1=O`, the half-life in data set [2] is more than 24 h. In addition, the Ki at Mu-type opioid receptor [3] is 0.0293 nM; in data set [4], more than 10 nM. Besides, the Emax in data set [1] worked out at 134%. Also, the IC50 (as a rule, the midpoint of a concentration-inhibition curve) on Mu-type opioid receptor [5] came out at 49.8 nM. Moreover, the Log10ED50 in data set [6] came out at 6.88; in data set [7], 6.74.
